Tested on: Fibroblast
Assay: Multiplex assay against human fibroblast
Assay type: toxicity, cell-based
Outline: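 With compound added, live cells were imaged on a CQ1 microscope at 37°C and 5% CO2; staining with Hoechst33342, BioTracker Green Microtubule Cytoskeleton Dye, MitoTracker Red and Annexin V Alexa Fluor 680 had been done at seeding. The CellPathfinder machine-learning gating scheme split cells into Hoechst high-intensity objects or normal cells, normal cells into healthy, pyknosed or fragmented nuclei, and pyknosed cells into mitotic or apoptotic. The tubulin, mitochondrial-mass and membrane-permeability phenotypes are per cents of healthy-nucleus cells.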

[1] = 12 h, 1 µM, compound concentration 1 uM, replicate 1
[2] = 12 h, 1 µM, compound concentration 1 uM, replicate 2
[3] = 12 h, 10 µM, compound concentration 10 uM, replicate 1
[4] = 12 h, 10 µM, compound concentration 10 uM, replicate 2
[5] = 24 h, 1 µM, compound concentration 1 uM, replicate 1
[6] = 24 h, 1 µM, compound concentration 1 uM, replicate 2
[7] = 24 h, 10 µM, compound concentration 10 uM, replicate 1
[8] = 24 h, 10 µM, compound concentration 10 uM, replicate 2
[9] = 48 h, 1 µM, compound concentration 1 uM, replicate 1
[10] = 48 h, 1 µM, compound concentration 1 uM, replicate 2
[11] = 48 h, 10 µM, compound concentration 10 uM, replicate 1
[12] = 48 h, 10 µM, compound concentration 10 uM, replicate 2

CN(C)c1ccnc2sc3c(=O)n(N4CCCCCC4)cnc3c12
Population Apoptotic (%) [1]: 42% | Population Fragmented Nuclei (%) [1]: 17% | Population Healthy Nuclei (%) [1]: 64% | Population Hoechst High Intensity Objects (%) [1]: 3% | Population Membrane Permeable-Phenotype (%) [1]: 1% | Population Mitochondria Different-Phenotype (%) [1]: 3% | Population Mitotic Cells (%) [1]: 57% | Population Normal (%) [1]: 96% | Population Pyknosed Nuclei (%) [1]: 18% | Population Tubulin-Different-Phenotype (%) [1]: 29% | Total Cell Count [1]: 144 | Population Apoptotic (%) [2]: 30% | Population Fragmented Nuclei (%) [2]: 28% | Population Healthy Nuclei (%) [2]: 51% | Population Hoechst High Intensity Objects (%) [2]: 6% | Population Membrane Permeable-Phenotype (%) [2]: 10% | Population Mitotic Cells (%) [2]: 70% | Population Normal (%) [2]: 93% | Population Pyknosed Nuclei (%) [2]: 19% | Population Tubulin-Different-Phenotype (%) [2]: 44% | Total Cell Count [2]: 162 | Population Apoptotic (%) [3]: 44% | Population Fragmented Nuclei (%) [3]: 14% | Population Healthy Nuclei (%) [3]: 58% | Population Hoechst High Intensity Objects (%) [3]: 5% | Population Membrane Permeable-Phenotype (%) [3]: 1% | Population Mitochondria Different-Phenotype (%) [3]: 14% | Population Mitotic Cells (%) [3]: 55% | Population Normal (%) [3]: 94% | Population Pyknosed Nuclei (%) [3]: 27% | Population Tubulin-Different-Phenotype (%) [3]: 75% | Total Cell Count [3]: 141 | Population Apoptotic (%) [4]: 49% | Population Fragmented Nuclei (%) [4]: 31% | Population Healthy Nuclei (%) [4]: 30% | Population Hoechst High Intensity Objects (%) [4]: 7% | Population Membrane Permeable-Phenotype (%) [4]: 12% | Population Mitotic Cells (%) [4]: 50% | Population Normal (%) [4]: 92% | Population Pyknosed Nuclei (%) [4]: 38% | Total Cell Count [4]: 145 | Population Apoptotic (%) [5]: 48% | Population Fragmented Nuclei (%) [5]: 11% | Population Healthy Nuclei (%) [5]: 67% | Population Hoechst High Intensity Objects (%) [5]: 3% | Population Membrane Permeable-Phenotype (%) [5]: 0% | Population Mitochondria Different-Phenotype (%) [5]: 3% | Population Mitotic Cells (%) [5]: 51% | Population Normal (%) [5]: 96% | Population Pyknosed Nuclei (%) [5]: 21% | Population Tubulin-Different-Phenotype (%) [5]: 27% | Total Cell Count [5]: 143 | Population Apoptotic (%) [6]: 50% | Population Fragmented Nuclei (%) [6]: 24% | Population Healthy Nuclei (%) [6]: 55% | Population Hoechst High Intensity Objects (%) [6]: 2% | Population Membrane Permeable-Phenotype (%) [6]: 10% | Population Mitochondria Different-Phenotype (%) [6]: 2% | Population Mitotic Cells (%) [6]: 50% | Population Normal (%) [6]: 97% | Population Pyknosed Nuclei (%) [6]: 19% | Population Tubulin-Different-Phenotype (%) [6]: 49% | Total Cell Count [6]: 146 | Population Apoptotic (%) [7]: 57% | Population Fragmented Nuclei (%) [7]: 13% | Population Healthy Nuclei (%) [7]: 58% | Population Hoechst High Intensity Objects (%) [7]: 5% | Population Membrane Permeable-Phenotype (%) [7]: 0% | Population Mitochondria Different-Phenotype (%) [7]: 18% | Population Mitotic Cells (%) [7]: 42% | Population Normal (%) [7]: 94% | Population Pyknosed Nuclei (%) [7]: 28% | Population Tubulin-Different-Phenotype (%) [7]: 63% | Total Cell Count [7]: 130 | Population Apoptotic (%) [8]: 30% | Population Fragmented Nuclei (%) [8]: 35% | Population Healthy Nuclei (%) [8]: 41% | Population Hoechst High Intensity Objects (%) [8]: 8% | Population Membrane Permeable-Phenotype (%) [8]: 22% | Population Mitochondria Different-Phenotype (%) [8]: 24% | Population Mitotic Cells (%) [8]: 69% | Population Normal (%) [8]: 91% | Population Pyknosed Nuclei (%) [8]: 22% | Population Tubulin-Different-Phenotype (%) [8]: 85% | Total Cell Count [8]: 128 | Population Apoptotic (%) [9]: 64% | Population Fragmented Nuclei (%) [9]: 19% | Population Healthy Nuclei (%) [9]: 70% | Population Hoechst High Intensity Objects (%) [9]: 2% | Population Membrane Permeable-Phenotype (%) [9]: 0% | Population Mitochondria Different-Phenotype (%) [9]: 0% | Population Mitotic Cells (%) [9]: 35% | Population Normal (%) [9]: 97% | Population Pyknosed Nuclei (%) [9]: 10% | Population Tubulin-Different-Phenotype (%) [9]: 30% | Total Cell Count [9]: 143 | Population Apoptotic (%) [10]: 36% | Population Fragmented Nuclei (%) [10]: 36% | Population Healthy Nuclei (%) [10]: 49% | Population Hoechst High Intensity Objects (%) [10]: 3% | Population Membrane Permeable-Phenotype (%) [10]: 6% | Population Mitochondria Different-Phenotype (%) [10]: 2% | Population Mitotic Cells (%) [10]: 63% | Population Normal (%) [10]: 96% | Population Pyknosed Nuclei (%) [10]: 14% | Population Tubulin-Different-Phenotype (%) [10]: 41% | Total Cell Count [10]: 157 | Population Apoptotic (%) [11]: 73% | Population Fragmented Nuclei (%) [11]: 22% | Population Healthy Nuclei (%) [11]: 47% | Population Hoechst High Intensity Objects (%) [11]: 8% | Population Membrane Permeable-Phenotype (%) [11]: 0% | Population Mitochondria Different-Phenotype (%) [11]: 25% | Population Mitotic Cells (%) [11]: 26% | Population Normal (%) [11]: 91% | Population Pyknosed Nuclei (%) [11]: 30% | Population Tubulin-Different-Phenotype (%) [11]: 76% | Total Cell Count [11]: 138 | Population Apoptotic (%) [12]: 50% | Population Fragmented Nuclei (%) [12]: 47% | Population Healthy Nuclei (%) [12]: 42% | Population Hoechst High Intensity Objects (%) [12]: 6% | Population Membrane Permeable-Phenotype (%) [12]: 19% | Population Mitochondria Different-Phenotype (%) [12]: 13% | Population Mitotic Cells (%) [12]: 50% | Population Normal (%) [12]: 93% | Population Pyknosed Nuclei (%) [12]: 9% | Population Tubulin-Different-Phenotype (%) [12]: 86% | Total Cell Count [12]: 131

Source: ChEMBL document CHEMBL5058577, “EUbOPEN Chemogenomics Library 2 (Multiplex)” (2022)
